Laboratory results from ChEMBL document CHEMBL3046823, “Insect muscarinic acetylcholine receptor: pharmacological and toxicological profiles of antagonists and agonists” (J Agric Food Chem, 2007).
pKi: −log10 of the molar value.

Tests used:
[1] = tested on: Musca domestica; test: Toxicity to Musca domestica (house fly) assessed as mortality at 25 ug/fly measured after 0.5 hr; assay type: functional
Outline: (§1)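 Insecticide-susceptible adult female Musca (~25 mg) received PPP (2.5 µg/fly in 0.5 µL acetone, abdominal ventrum), then 90 min at room temperature. The compound (active ingredient) was given by intrathoracic injection in 0.22 µL water or 25-50% Me2SO/water. Mortality was scored at 0.5, 1.0, 1.5, 2.5 and 24 h.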

[2] = tested on: Musca domestica; test: Toxicity to Musca domestica (house fly) assessed as mortality at 25 ug/fly measured after 2.5 hr; assay type: functional; outline: as §1
[3] = tested on: Musca domestica; test: Toxicity to Musca domestica (house fly) assessed as mortality at 25 ug/fly measured after 1 hr; assay type: functional; outline: as §1
[4] = biological target: T1, Muscarinic acetylcholine receptor DM1 (Drosophila melanogaster, UniProt P16395); test: Displacement of [3H]QNB from Drosophila melanogaster mAChR by scintillation counting
[5] = tested on: Musca domestica; test: Toxicity to Musca domestica (house fly) assessed as mortality at 75 ug/fly measured after 1.5 hr; assay type: functional; outline: as §1
[6] = tested on: Musca domestica; test: Toxicity to Musca domestica (house fly) assessed as mortality at 75 ug/fly measured after 1 hr; assay type: functional; outline: as §1
[7] = tested on: Musca domestica; test: Toxicity to Musca domestica (house fly) assessed as mortality at 75 ug/fly measured after 24 hr; assay type: functional; outline: as §1
[8] = biological target: T1, Muscarinic acetylcholine receptor DM1; test: Displacement of [3H]AF-DX 384 from Drosophila melanogaster mAChR by scintillation counting
[9] = tested on: Musca domestica; test: Toxicity to Musca domestica (house fly) assessed as mortality at 25 ug/fly measured after 24 hr; assay type: functional; outline: as §1
[10] = tested on: Musca domestica; test: Toxicity to Musca domestica (house fly) assessed as mortality at 25 ug/fly measured after 1.5 hr; assay type: functional; outline: as §1
[11] = tested on: Musca domestica; test: Toxicity to Musca domestica (house fly) assessed as mortality at 75 ug/fly measured after 2.5 hr; assay type: functional; outline: as §1
[12] = tested on: Musca domestica; test: Toxicity to Musca domestica (house fly) assessed as mortality at 75 ug/fly measured after 0.5 hr; assay type: functional; outline: as §1
[13] = tested on: Musca domestica; test: Ex vivo inhibition of [3H]QNB binding in brain of Musca domestica (house fly) at 75 ug/fly measured after 24 hr; assay type: functional
Outline: (§2)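 Adult female houseflies pretreated with PPP (2.5 µg/fly, topical in acetone, 90 min), then dosed by intrathoracic injection in 0.22 µL water or 25-50% Me2SO/water. Heads were taken 0.5 or 24 h later and homogenized (50 per batch) in 50 mM sodium phosphate pH 7.4. Filtrate (~800 µg protein) was bound with 0.5 nM [3H]QNB, 60 min, 25 °C. Values are relative to vehicle-treated flies; 6−8 measurements over two experiments.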

[14] = tested on: Musca domestica; test: Ex vivo inhibition of [3H]QNB binding in brain of Musca domestica (house fly) at 25 ug/fly measured after 24 hr; assay type: functional; outline: as §2
[15] = tested on: Musca domestica; test: Ex vivo inhibition of [3H]QNB binding in brain of Musca domestica (house fly) at 25 ug/fly measured after 0.5 hr; assay type: functional; outline: as §2
[16] = tested on: Musca domestica; test: Ex vivo inhibition of [3H]QNB binding in brain of Musca domestica (house fly) at 75 ug/fly measured after 0.5 hr; assay type: functional; outline: as §2
[17] = biological target: Muscarinic acetylcholine receptor DM1 (Drosophila melanogaster) (UniProt P16395); test: Displacement of [3H]QNB from Drosophila melanogaster mAChR at 100000 nM by scintillation counting
[18] = biological target: Muscarinic acetylcholine receptor DM1 (Drosophila melanogaster) (UniProt P16395); test: Displacement of [3H]AF-DX 384 from Drosophila melanogaster mAChR at 100000 nM by scintillation counting
[19] = tested on: Musca domestica; test: Toxicity to Musca domestica (house fly) assessed as mortality at 7.5 ug/fly measured after 2.5 hr; assay type: functional; outline: as §1
[20] = tested on: Musca domestica; test: Toxicity to Musca domestica (house fly) assessed as mortality at 7.5 ug/fly measured after 0.5 hr; assay type: functional; outline: as §1
[21] = tested on: Musca domestica; test: Toxicity to Musca domestica (house fly) assessed as mortality at 7.5 ug/fly measured after 24 hr; assay type: functional; outline: as §1
[22] = tested on: Musca domestica; test: Toxicity to Musca domestica (house fly) assessed as mortality at 7.5 ug/fly measured after 1 hr; assay type: functional; outline: as §1
[23] = tested on: Musca domestica; test: Toxicity to Musca domestica (house fly) assessed as mortality at 7.5 ug/fly measured after 1.5 hr; assay type: functional; outline: as §1

T1 sequence (P16395 whole entry): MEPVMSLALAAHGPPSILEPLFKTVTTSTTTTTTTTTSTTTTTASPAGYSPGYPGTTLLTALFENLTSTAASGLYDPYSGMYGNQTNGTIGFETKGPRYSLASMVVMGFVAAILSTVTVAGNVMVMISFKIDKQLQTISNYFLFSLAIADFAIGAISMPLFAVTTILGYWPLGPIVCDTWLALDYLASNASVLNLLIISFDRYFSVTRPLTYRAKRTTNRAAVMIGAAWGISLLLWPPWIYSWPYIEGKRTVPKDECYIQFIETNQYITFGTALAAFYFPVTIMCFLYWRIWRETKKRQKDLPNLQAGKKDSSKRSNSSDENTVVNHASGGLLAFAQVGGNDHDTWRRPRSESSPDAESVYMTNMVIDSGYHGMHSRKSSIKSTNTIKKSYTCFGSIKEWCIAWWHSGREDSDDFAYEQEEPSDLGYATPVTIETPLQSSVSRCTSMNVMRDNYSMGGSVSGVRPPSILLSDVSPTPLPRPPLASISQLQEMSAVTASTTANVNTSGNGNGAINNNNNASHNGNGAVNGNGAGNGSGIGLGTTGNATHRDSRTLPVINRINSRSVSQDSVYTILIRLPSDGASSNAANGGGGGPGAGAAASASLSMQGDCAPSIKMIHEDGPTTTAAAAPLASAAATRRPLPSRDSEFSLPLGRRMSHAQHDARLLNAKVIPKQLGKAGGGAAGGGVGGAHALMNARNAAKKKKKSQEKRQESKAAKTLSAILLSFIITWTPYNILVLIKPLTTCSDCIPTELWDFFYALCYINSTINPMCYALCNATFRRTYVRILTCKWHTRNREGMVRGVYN
Chain of Muscarinic acetylcholine receptor DM1 (Drosophila melanogaster) (P16395 whole entry): as above

CN1[C@@H]2CC[C@H]1C[C@@H](OC(=O)N1Cc3ccccc3NC1=O)C2
Activity [1]: 23% | Activity [2]: 0% | Activity [3]: 17% | pKi [4]: 6.19 | Activity [5]: 23% | Activity [6]: 43% | Activity [7]: 7% | pKi [8]: 6.24 | Activity [9]: 0% | Activity [10]: 10% | Activity [11]: 17% | Activity [12]: 70%

Cc1noc(C2CN3CCC2CC3)n1 (stereo not drawn)
Activity [1]: 47% | Activity [2]: 3% | Activity [3]: 20% | pKi [4]: 5.88 | Activity [5]: 60% | Activity [6]: 83% | Activity [7]: 13% | pKi [8]: 5.88 | inhibition (INH) [13]: 16% | inhibition (INH) [14]: 9% | Activity [9]: 3% | inhibition (INH) [15]: 49% | Activity [10]: 13% | inhibition (INH) [16]: 80% | Activity [11]: 33% | Activity [12]: 100%

CCOC(=O)c1c(C)[nH]c2ccc3c(c12)CN1CCc2cc(OC)ccc2C1O3 (stereo not drawn)
Activity [1]: 20% | Activity [2]: 13% | Activity [3]: 13% | pKi [4]: 5.99 | pKi [8]: 5.84 | Activity [9]: 13% | Activity [10]: 13%

O=[N+]([O-])/N=C1\NCCN1Cc1ccc(Cl)nc1
inhibition [17]: 1% | inhibition [18]: 3%

Cc1ccc(C[N+](C)(C)C)o1 [5-METHYLFURMETHIODIDE]
pKi [4]: 4.83 | pKi [8]: 4.91

CC(=O)OC1CN2CCC1CC2 (stereo not drawn) [ACECLIDINE]
Activity [1]: 33% | Activity [2]: 3% | Activity [3]: 3% | pKi [4]: 3.89 | Activity [5]: 27% | Activity [6]: 30% | Activity [7]: 3% | pKi [8]: 3.94 | Activity [9]: 0% | Activity [10]: 3% | Activity [11]: 10% | Activity [12]: 100%

CC#CCOC(=O)C1=CCCN(C)C1 [ARECAIDINE BUT-2-YNYL ESTER]
Activity [1]: 3% | Activity [2]: 3% | Activity [3]: 3% | pKi [4]: 5.82 | Activity [5]: 9% | Activity [6]: 9% | Activity [7]: 4% | pKi [8]: 5.81 | Activity [9]: 3% | Activity [10]: 3% | Activity [11]: 8% | Activity [12]: 10%

C#CCOC(=O)C1=CCCN(C)C1 [ARECAIDINE PROPARGYL ESTER]
Activity [1]: 17% | Activity [2]: 0% | Activity [3]: 0% | pKi [4]: 5.35 | Activity [5]: 100% | Activity [6]: 100% | Activity [7]: 87% | pKi [8]: 5.28 | Activity [9]: 0% | Activity [10]: 0% | Activity [11]: 100% | Activity [12]: 100%

CCOP(=O)(OCC)Oc1nc(Cl)c(Cl)cc1Cl [CHLORPHRIFOS OXON]
inhibition [17]: 17% | pKi [4]: < 4.00 | inhibition [18]: 29% | pKi [8]: < 4.00

O=[N+]([O-])NC1=NCCN1Cc1ccc(Cl)nc1 [IMIDACLOPRID]
pKi [4]: < 4.00 | pKi [8]: < 4.00

COc1ccccc1CNCCCCCCNCCCCCCCCNCCCCCCNCc1ccccc1OC.Cl.Cl.Cl.Cl [METHOCTRAMINE HYDROCHLORIDE]
Activity [1]: 100% | Activity [2]: 100% | Activity [19]: 0% | Activity [3]: 100% | pKi [4]: 5.55 | Activity [20]: 17% | pKi [8]: 5.41 | Activity [21]: 3% | Activity [22]: 10% | Activity [9]: 100% | Activity [10]: 100% | Activity [23]: 0%

C[N+]1(C)[C@@H]2CC[C@H]1C[C@@H](OC(=O)C(CO)c1ccccc1)C2.O=[N+]([O-])[O-] (stereo partly drawn) [METHYLATROPINE NITRATE]
Activity [1]: 17% | Activity [2]: 7% | Activity [3]: 7% | pKi [4]: 8.62 | Activity [5]: 20% | Activity [6]: 23% | Activity [7]: 7% | pKi [8]: 8.74 | Activity [9]: 13% | Activity [10]: 7% | Activity [11]: 20% | Activity [12]: 23%

O=C1CCCN1CC#CCN1CCCC1 [OXOTREMORINE]
pKi [4]: 4.71 | pKi [8]: 4.67

CCOP(=O)(OCC)Oc1ccc([N+](=O)[O-])cc1 [PARAOXON]
inhibition [17]: 0% | pKi [4]: < 4.00 | inhibition [18]: 13% | pKi [8]: < 4.00

CC[C@@H]1C(=O)OC[C@@H]1Cc1cncn1C [PILOCARPINE]
Activity [1]: 3% | Activity [2]: 0% | Activity [3]: 0% | Activity [5]: 10% | Activity [6]: 23% | Activity [7]: 7% | Activity [9]: 0% | Activity [10]: 0% | Activity [11]: 7% | Activity [12]: 67%

CN1CCN(CC(=O)N2c3ccccc3C(=O)Nc3cccnc32)CC1 [PIRENZEPINE]
Activity [1]: 20% | Activity [2]: 7% | Activity [3]: 7% | pKi [4]: 6.37 | Activity [5]: 20% | Activity [6]: 27% | Activity [7]: 10% | pKi [8]: 6.41 | Activity [9]: 7% | Activity [10]: 7% | Activity [11]: 13% | Activity [12]: 27%

Br.CN1[C@@H]2C[C@@H](OC(=O)[C@H](CO)c3ccccc3)C[C@H]1[C@@H]1O[C@@H]12.O.O.O [SCOPOLAMINE HYDROBROMIDE]
Activity [1]: 10% | Activity [2]: 3% | Activity [3]: 3% | Activity [5]: 0% | Activity [6]: 3% | Activity [7]: 0% | Activity [9]: 3% | Activity [10]: 3% | Activity [11]: 0% | Activity [12]: 20%
